Sampled rows, rich in hits. Any-hit rate of the full collection: about 3.7%.
eIF4E 4G PPI – blocks eIF4E binding to eIF4G; P63073+Q04637; TR-FRET eIF4E-eIF4GI(517-606) binding, 2 h; inhibition, % at 21.7 µM; 220,000 tested, 0.37% active; AID 782
p47phox inh – blocks human p47phox regulatory protein of NADPH oxidases; P14598; p47phox/p22phox peptide binding, fluorescence polarization, 2 h; inhibition, % at 24.7 µM; 220,000 tested, 0.53% active
RBBP9 inh – inhibitors of human serine hydrolase RBBP9; inhibition, % at 7.94 µM; recombinant RBBP9, FP-Rh probe fluorescence polarization; O75884; 220,000 tested, 0.2% active; AID 1515;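 active means inhibition above the campaign mean of all tested compounds plus 3 SD, cut at about 14% in these data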
Target sequence (O75884 whole entry, looked up): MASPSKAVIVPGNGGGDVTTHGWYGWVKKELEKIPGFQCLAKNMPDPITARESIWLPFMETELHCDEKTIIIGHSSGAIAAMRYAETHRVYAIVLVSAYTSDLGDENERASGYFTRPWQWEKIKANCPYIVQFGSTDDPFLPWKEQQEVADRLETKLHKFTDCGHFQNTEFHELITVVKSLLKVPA
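Controls: DMSO-treated enzyme wells and wells lacking RBBP9 | Material: RBBP9 protein | Technique: Fluorescence polarization | Replication: Single well per compound, no replicates | Buffer or medium: Tris-NaCl-Pluronic buffer, pH 8.0 | Timing: 30 min compound preincubation, 45 min probe labeling, 25 °C | Read-out basis: Percent inhibition from mP, scaled between DMSO and no-protein wells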
EBV gp42 inh – inhibitors of Epstein-Barr virus glycoprotein 42; Fluorescence polarization binding assay, mP read-out; inhibition, % (tested at 21.74 µM); 220,000 tested, 0.42% active; AID 1085; in the data active means inhibition above about 50%
Target sequence (Q1HVG2 whole entry, looked up): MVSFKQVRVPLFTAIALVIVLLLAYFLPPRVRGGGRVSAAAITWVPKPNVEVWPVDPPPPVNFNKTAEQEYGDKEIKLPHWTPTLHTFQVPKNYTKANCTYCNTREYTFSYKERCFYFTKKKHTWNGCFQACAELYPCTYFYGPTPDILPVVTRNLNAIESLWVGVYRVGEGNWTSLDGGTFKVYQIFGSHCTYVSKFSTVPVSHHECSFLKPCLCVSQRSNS
WT yeast gro inh – growth inhibition of WT yeast, mitochondrial fusion screen; mitochondrial fusion phenotypic screen, WT strain; inhibition, % at 10 µM; 190,000 tested, 2.1% active; in the data active means inhibition above about 58%; tested in S. cerevisiae
14-3-3 Bad inh – disrupts binding of bovine 14-3-3 zeta to phospho-Bad peptide; TR-FRET 14-3-3zeta/Dy647-pBad peptide displacement, 1 h; inhibition, % at 21.7 µM; 220,000 tested, 0.71% active;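 active means inhibition above about 70%, limit read from the data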
Numbers stand for hits; 0 = inactive; - = no result given; [ ] = remark or other dose.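 How the source made its calls, unless noted: active means inhibition above about 30% (limit read from the data); inactive means the rest.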

SMILES	eIF4E 4G PPI	p47phox inh	RBBP9 inh	EBV gp42 inh	WT yeast gro inh	14-3-3 Bad inh
CN(C)CCCN(C(=O)c1sc2ccccc2c1Cl)c1nc2ccc(F)cc2s1	0	0	0	0	64	0
Cc1ccc(N2C(=O)[C@@H]3[C@H](C2=O)C2c4ccccc4C=CN2[C@@H]3C(=O)c2ccco2)cc1 (stereo partly drawn)	0	0	0	54	0	0
Cc1cccc(C2Nc3ccccc3C(=O)N2NC(=O)c2ccc([N+](=O)[O-])cc2)n1 (stereo not drawn)	0	0	0	0	0	73.5
CCCCSc1nn[nH]n1	0	0	0	0	0	76.0
COc1cc2nc(CN(C)Cc3nc4ccccc4c(=O)[nH]3)[nH]c(=O)c2cc1OC	0	0	0	0	0	0
CC(C)C1Nc2c(O)cc(Cl)c([N+](=O)[O-])c2C2C=CCC21 (stereo not drawn)	0	0	0	0	83	0
CC(C)CC1NC(=O)N(Cc2nc3ccccc3s2)C1=O (stereo not drawn)	0	0	0	0	-	0
CC(=Nc1ccc(C)cc1C)c1sc2ccccc2c1O	0	0	0	0	79	0
CCN(CC)c1ccc(NC(=S)NC(=O)c2cccs2)cc1	0	0	0	0	0	0
COc1c(S(=O)(=O)NCCCN2CCOCC2)ccc(Cl)c1Cl	86	0	0	0	-	0
CCOc1cc(CNCCc2ccc(S(N)(=O)=O)cc2)cc(Cl)c1OCc1ccccc1	0	79	0	0	0	0
CCC1CCCCN1C(=O)CSc1nc(N)cc(N)n1 (stereo not drawn)	0	0	0	0	0	0
CN1CCN(S(=O)(=O)c2ccc(N3CCN(C(c4ccccc4)c4ccccc4)CC3)nc2)CC1	0	0	0	0	69	0
Cc1cc(NC(=O)Cc2cccs2)no1	0	0	0	71	0	0
CCCCCCCCCCCCCCCC[n+]1cccc2ccccc21	92[fluorescence artefact?]	101	0	0	0	97[fluorescence artefact?]
CCOC(=O)c1ccc(NC(=S)N2CCCC(C)C2)cc1 (stereo not drawn)	0	0	0	0	0	0
CCOC(=O)c1nc2sc3c(c2c(=O)n1C(C)C(=O)OCC)CCCC3 (stereo not drawn)	0	0	0	0	0	0
S=C1NCCc2ccc(Cl)cc2C1c1ccccc1Cl (stereo not drawn)	0	0	0	0	68	0
O=C(c1ccc(CSc2ccccc2)cc1)N1CCN(c2ccccc2)CC1	0	0	0	0	70	0
COc1ccc(S(=O)(=O)Oc2ccc3ccccc3c2)cc1	0	0	0	0	60.4	0
Fc1ccc(-c2csc(=S)[nH]2)cc1	0	0	0	0	62	0
CC1(C)CC(=O)CC(=O)/C1=N\Nc1c(Cl)cc(Cl)cc1Cl	0	0	0	0	0	0
COc1cccc(Nc2ccccc2C(=O)O)c1	0	0	0	0	0	0
Clc1ccc(OCCCn2cncn2)cc1Cl	93[fluorescence artefact?]	0	0	0	0	86
CC(Nc1nc(N2CCNCC2)nc2ccccc12)c1ccccc1 (stereo not drawn)	0	0	0	0	0	0
SMILES	eIF4E 4G PPI	p47phox inh	RBBP9 inh	EBV gp42 inh	WT yeast gro inh	14-3-3 Bad inh
CCN1/C(=C/c2cc[n+](C)cc2)C=Cc2cc(C)ccc21	0	0	0	0	70.3	0
CC1=CCC(C(=O)O)(C(=O)N/N=C/c2cccs2)C(c2ccc([N+](=O)[O-])cc2)C1 (stereo not drawn)	0	0	0	0	70	0
O=C(COc1ccc(Cl)cc1Cl)NCCC1=CCCCC1	0	0	0	0	65.8	0
CCOC(=O)c1cc2c(ccn2-c2ccc(F)cc2)n1CC(=O)N(CC)CC	0	0	0	0	0	0
Cn1c(=O)cc(OCCCC(=O)N2CCN(c3ccccc3)CC2)c2ccccc21	0	0	0	0	58	0
CCOC(=O)c1sc(-c2ccc(Cl)cc2)nc1O	0	0	0	0	-	0
CCCCOC(=O)c1ccc(NC(C)=O)cc1	0	0	0	0	0	0
CCCCCCCCC[n+]1cccc2c3ccccc3ccc21	0	0	0	0	0	0
O=[N+]([O-])c1ccc2ncnc(Nc3ccc4c(c3)OCCO4)c2c1	0	0	0	0	0	0
COc1cc(OC)c(NC(=S)Nc2cc(Cl)cc(Cl)c2)cc1Cl	0	0	0	0	82.7	0
CCOc1ccc(N2C(=O)CC(S/C(N)=N/N=C/c3cccs3)C2=O)cc1 (stereo not drawn)	0	0	0	0	0	0
COc1ccc(CNC(=O)[C@H](C)[C@@H]2C[C@@]2(C)[C@@H](NC(=O)OCc2ccccc2)c2ccccc2)cc1OC	0	0	0	0	68.8	0
COc1cccc(/C(C#N)=C/c2c(-c3ccc(Cl)cc3)nc3c(C)cccn23)c1	0	0	0	0	0	71
COc1ccccc1-n1c(C)nc2cc(C(=O)O)ccc21	0	39.3	0	0	0	0
CC(C)N=C1NN=C(c2ccc(Cl)c(Cl)c2)CS1	0	0	0	0	0	0
CN1CCN(C(=S)c2cn(Cc3ccccc3)c3ccccc23)CC1	0	0	0	0	0	0
COc1ccc(C(=O)N2CCCC2)cc1S(=O)(=O)N1CCOCC1	0	0	0	0	0	0
Oc1ccc(Br)cc1/C=N/Nc1nc(N2CCCCC2)nc(N2CCOCC2)n1	0	0	0	0	0	0
Cc1nnc(N2C(=O)C(O)=C(C(=O)c3ccco3)C2c2cccc3ccccc23)s1 (stereo not drawn)	0	0	0	0	-	0
C/C(=N\NC(=O)COc1ccccc1-c1ccccc1)c1ccccn1	0	0	0	0	71.8	0
COc1cccc(-c2nn(-c3ccccc3)cc2CNC(C)Cn2cncn2)c1 (stereo not drawn)	0	0	0	0	0	0
CC(=O)N1CCC2(CC1)C/C(=N\NC(=S)Nc1ccc(C)cc1)c1cc(O)ccc1O2	0	0	0	0	0	0
CCOc1ccc(NC(=O)Cn2nnc(-c3ccccc3F)n2)cc1	0	0	0	0	0	0
COc1ccc(C)cc1NC(=S)NC(C)c1ccc(OC)c(OC)c1 (stereo not drawn)	0	-	0	0	63.8	0
Cc1c(Br)c([N+](=O)[O-])nn1CC(=O)N(C)Cc1ccccc1	0	0	0	0	0	0
Cc1cccc(C)c1NC(=S)NCc1ccccc1	0	0	0	0	0	0
CCOC(=O)Cn1ccc(-c2ccccc2)c(C#N)c1=O	0	0	0	0	0	0
CCC1=NN2C(=N)/C(=C/c3c(C)nn(-c4ccccc4)c3Cl)C(=O)N=C2S1	0	0	0	0	0	0
CC1Oc2ccccc2C=C1/C=N/NC(=O)c1ccccc1O (stereo not drawn)	0	0	0	0	71	0
COc1cc2c(cc1OC)CN(C(=O)c1ccc(S(=O)(=O)N3CCCCC3)cc1)CC2	0	49	0	0	0	0

High-throughput results deposited in PubChem BioAssay by several laboratories.
